Measured values as given in ChEMBL document CHEMBL3046326, “Screening of dialkoxybenzenes and disubstituted cyclopentene derivatives against the cabbage looper, Trichoplusia ni, for the discovery of new feeding and oviposition deterrents” (J Agric Food Chem, 2007).

Legend:
[1] = tested on: Trichoplusia ni; test: Oviposition deterrent activity against adult female Trichoplusia ni (cabbage looper) moths introduced along with male moths into oviposition cage containing compound pretreated cabbage leaves assessed as eggs laying on the leaf disks at 0.25% after 48 hr by oviposition choice bioassay; assay type: functional
Method in brief: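 Choice test with moths from larvae reared on normal diet from neonate to pupation. Pupae were sexed and held separately until emergence. Cabbage leaves were treated with test substance at 0.25% or left as control, and eggs per leaf were counted after 48 h. ODI = [(C − T)/(C + T)] × 100 from egg numbers on control and treated leaves.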

[2] = tested on: Trichoplusia ni; test: Toxicity against third-instar larval stage of Trichoplusia ni (cabbage looper) assessed as mortality at 0.25% measured after 24 hr by contact toxicity bioassay; assay type: functional
Method in brief: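 Third-instar larvae were sprayed directly with test solution at 0.25% in filter-paper-lined Petri dishes. They were then moved to dishes holding a small piece of artificial diet. Mortality was scored 24 h after spraying. The test applied only to compounds giving >50% feeding deterrence at 50 µg/cm².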

[3] = tested on: Trichoplusia ni; test: Feeding deterrent activity against freshly molted third-instar larval stage of Trichoplusia ni (cabbage looper) after 3 to 5 hr by leaf disk choice bioassay; assay type: functional, organism-based
Method in brief: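 Choice test: freshly molted third instar larvae, starved 4–5 h, offered two leaf disks, one painted on each side with 10 µL test solution and one with carrier solvent only. Twenty-five larvae per treatment. Ended when ~50% of the control disk was eaten (normally 3–5 h). Consumed areas measured. DC50 derived by linear regression of at least four concentrations (3.12–25 µg/cm²).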

[4] = tested on: Trichoplusia ni; test: Feeding deterrent activity against freshly molted third-instar larval stage of Trichoplusia ni (cabbage looper), Trichoplusia ni at 50 ug/cm'2 after 3 to 5 hr by leaf disk choice bioassay; assay type: functional
Method in brief: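 Leaf disk choice with freshly molted third instar larvae starved 4–5 h. One disk was painted on each side with 10 µL solution giving 50 µg/cm², the other with carrier solvent. Twenty-five larvae per treatment, stopped at ~50% control disk consumption (3–5 h). Deterrence = [(C − T)/(C + T)] × 100 from consumed areas; mean ± SE, Tukey's test p < 0.05.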

| Compound | Activity [1] [%] | mortality [2] [%] | DC50 [3] [microg/cm2] | Activity [4] [%] |
| --- | --- | --- | --- | --- |
| CCOc1cccc(OCC)c1 [1,3-DIETHOXYBENZENE] | 3.4 | 36.7 | 28.7 | 89.4 |
| CCCOc1cccc(OCCC)c1 [1,3-DIPROPOXYBENZENE] | 33 | 76.7 | 26.8 | 96.9 |
| C=CCOc1ccc(OCC=C)cc1 [1,4-DIALLYLOXYBENZENE] | 14.1 | 16 | 23.9 | 96.9 |
| CCCOc1ccc(OCCC)cc1 [1,4-DIPROPOXYBENZENE] | 11.8 | 22.6 | 20.3 | 96 |
| C=CCOc1ccccc1OCCCC [1-allyloxy-2-butoxybenzene] | 66.7 | 23.3 | 30 | 67.8 |
| C=CCOc1ccccc1OCC [1-allyloxy-2-ethoxybenzene] | 66.7 | 23.3 | 30 | 67.8 |
| C=CCOc1ccccc1OC [1-allyloxy-2-methoxybenzene] | 66.7 | 23.3 | 30 | 67.8 |
| C=CCOc1ccccc1OCCCCC [1-allyloxy-2-pentoxybenzene] | 66.7 | 23.3 | 30 | 67.8 |
| C=CCOc1ccccc1OCCC [1-allyloxy-2-propoxybenzene] | 66.7 | 23.3 | 30 | 67.8 |
| C=CCOc1ccc(OCCCC)cc1 [1-allyloxy-4-butoxybenzene] | 16.8 | 10 | 22.6 | 84 |
| C=CCOc1ccc(OCC)cc1 [1-allyloxy-4-ethoxybenzene] | 5.4 | 10 | 27.9 | 82.4 |
| C=CCOc1ccc(OCCC(C)C)cc1 [1-allyloxy-4-isopentoxybenzene] | 18.8 | 7 | 15.7 | 75.1 |
| C=CCOc1ccc(OC)cc1 [1-allyloxy-4-methoxybenzene] | 5.4 | 10 | 27.9 | 82.4 |
| C=CCOc1ccc(OCCC)cc1 [1-allyloxy-4-propoxybenzene] | 5.4 | 10 | 27.9 | 82.4 |
| CCCCCOc1ccccc1OCCCC [1-butoxy-2-pentoxybenzene] | 28.7 | 6.7 | 16.8 | 98 |
| CCCCOc1cccc(OCC)c1 [1-butyloxy-3-ethoxybenzene] | 25.9 | 30 | 14.4 | 84.1 |
| CCCCOc1cccc(OC)c1 [1-butyloxy-3-methoxybenzene] | 25.9 | 30 | 14.4 | 84.1 |
| CCCCCOc1cccc(OCCCC)c1 [1-butyloxy-3-pentoxybenzene] | 25.9 | 30 | 14.4 | 84.1 |
| CCCCOc1cccc(OCCC)c1 [1-butyloxy-3-propoxybenzene] | 25.9 | 30 | 14.4 | 84.1 |
| CCCCOc1ccc(OCC)cc1 [1-butyloxy-4-ethoxybenzene] | 50.1 | 58.1 | 14.5 | 83.4 |
| CCCCOc1ccc(OC)cc1 [1-butyloxy-4-methoxybenzene] | 50.1 | 58.1 | 14.5 | 83.4 |
| CCCCCOc1ccc(OCCCC)cc1 [1-butyloxy-4-pentoxybenzene] | 50.1 | 58.1 | 14.5 | 83.4 |
| CCCCOc1ccc(OCCC)cc1 [1-butyloxy-4-propoxybenzene] | 50.1 | 58.1 | 14.5 | 83.4 |

| Compound | Activity [1] [%] | mortality [2] [%] | DC50 [3] [microg/cm2] | Activity [4] [%] |
| --- | --- | --- | --- | --- |
| CCCCOc1ccccc1OCC [1-ethoxy-2-butoxybenzene] | 28.7 | 6.7 | 24.1 | 71 |
| CCCCCOc1ccccc1OCC [1-ethoxy-2-pentoxybenzene] | 28.7 | 6.7 | 24.1 | 71 |
| CCCOc1ccccc1OCC [1-ethoxy-2-propoxybenzene] | 28.7 | 6.7 | 24.1 | 71 |
| CCCCCOc1cccc(OCC)c1 [1-ethoxy-3-pentoxybenzene] | 14.3 | 20 | 26.5 | 69.8 |
| CCCOc1cccc(OCC)c1 [1-ethoxy-3-propoxybenzene] | 14.3 | 20 | 26.5 | 69.8 |
| CCCCOc1ccccc1OCCC(C)C [1-isopentoxy-2-butoxybenzene] | 29.4 | 10 | 32.5 | 66.9 |
| CCOc1ccccc1OCCC(C)C [1-isopentoxy-2-ethoxybenzene] | 29.4 | 10 | 32.5 | 66.9 |
| COc1ccccc1OCCC(C)C [1-isopentoxy-2-methoxybenzene] | 29.4 | 10 | 32.5 | 66.9 |
| CCCCCOc1ccccc1OCCC(C)C [1-isopentoxy-2-pentoxybenzene] | 29.4 | 10 | 32.5 | 66.9 |
| CCOc1cccc(OCCC(C)C)c1 [1-isopentyloxy-3-ethoxybenzene] | 35.7 | 20.8 | 19.8 | 82.6 |
| COc1cccc(OCCC(C)C)c1 [1-isopentyloxy-3-methoxybenzene] | 35.7 | 20.8 | 19.8 | 82.6 |
| CCCCCOc1cccc(OCCC(C)C)c1 [1-isopentyloxy-3-pentoxybenzene] | 35.7 | 20.8 | 19.8 | 82.6 |
| CCOc1ccc(OCCC(C)C)cc1 [1-isopentyloxy-4-ethoxybenzene] | 22.9 | 18.8 | 5.8 | 100 |
| COc1ccc(OCCC(C)C)cc1 [1-isopentyloxy-4-methoxybenzene] | 22.9 | 18.8 | 5.8 | 100 |
| CCCOc1ccc(OCCC(C)C)cc1 [1-isopentyloxy-4-propoxybenzene] | 22.9 | 18.8 | 5.8 | 100 |
| CCOc1cccc(OC)c1 [1-methoxy-3-ethoxybenzene] | 70.2 | 16.7 | 61.5 | 54.8 |
| CCCCCOc1cccc(OC)c1 [1-methoxy-3-pentoxybenzene] | 70.2 | 16.7 | 61.5 | 54.8 |
| CCCOc1cccc(OC)c1 [1-methoxy-3-propoxybenzene] | 70.2 | 16.7 | 61.5 | 54.8 |
| CCCCCOc1ccc(OC)cc1 [1-methoxy-4-pentoxybenzene] | 6 | 23.3 | 34.6 | 80.2 |
| CCCOc1ccc(OC)cc1 [1-methoxy-4-propoxybenzene] | 6 | 23.3 | 34.6 | 53.4 |
| CCCCOc1ccccc1OCCC [1-propoxy-2-butoxybenzene] | 31.7 | 13.8 | 19.4 | 100 |
| CCCCCOc1ccccc1OCCC [1-propoxy-2-pentoxybenzene] | 31.7 | 13.8 | 19.4 | 100 |
